Results published in ChEMBL document CHEMBL2424523, “2,3,9- and 2,3,11-trisubstituted tetrahydroprotoberberines as D2 dopaminergic ligands” (Eur J Med Chem, 2013).

How the values were obtained:
D(1A) dopamine receptor = D(1A) dopamine receptor (Rattus norvegicus, UniProt P18901); experiment: Displacement of [3H]-SCH 23390 from dopamine D1 receptor in rat striatal membranes after 1 hr by liquid scintillation counting analysis; type: cell membranes, Membrane
In short: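 Striatal membranes washed twice by centrifugation at 20000g in Tris-HCl (50 mM, pH 7.4), then resuspended in Tris with 5 mM MgSO4, 0.5 mM EDTA and 0.02% ascorbate. 100 µg protein incubated 1 h at 25 °C with 0.25 nM [3H]SCH 23390. Nonspecific binding defined with 30 µM SK&F 38393. Filtered on GF/B, scintillation counted. Mean ± SEM of 3-5 experiments.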

Rattus norvegicus = organism: Rattus norvegicus; experiment: Selectivity ratio of Ki for dopamine D1 receptor in rat striatal membranes to Ki for dopamine D2 receptor in rat striatal membranes; type: cell membranes; conditions: Membrane
In short: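 Ratio Ki(D1)/Ki(D2) from striatal membrane displacement assays: [3H]SCH 23390 at 0.25 nM (D1) and [3H]raclopride at 0.5 nM (D2), each incubated 1 h at 25 °C, with filtration and scintillation counting. Ki data are from 3-5 experiments.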

D(2) dopamine receptor = D(2) dopamine receptor (Rattus norvegicus, UniProt P61169); experiment: Displacement of [3H]-raclopride from dopamine D2 receptor in rat striatal membranes after 1 hr by liquid scintillation counting analysis; type: cell membranes, Membrane
D(2) dopamine receptor, sequence (P61169 whole entry): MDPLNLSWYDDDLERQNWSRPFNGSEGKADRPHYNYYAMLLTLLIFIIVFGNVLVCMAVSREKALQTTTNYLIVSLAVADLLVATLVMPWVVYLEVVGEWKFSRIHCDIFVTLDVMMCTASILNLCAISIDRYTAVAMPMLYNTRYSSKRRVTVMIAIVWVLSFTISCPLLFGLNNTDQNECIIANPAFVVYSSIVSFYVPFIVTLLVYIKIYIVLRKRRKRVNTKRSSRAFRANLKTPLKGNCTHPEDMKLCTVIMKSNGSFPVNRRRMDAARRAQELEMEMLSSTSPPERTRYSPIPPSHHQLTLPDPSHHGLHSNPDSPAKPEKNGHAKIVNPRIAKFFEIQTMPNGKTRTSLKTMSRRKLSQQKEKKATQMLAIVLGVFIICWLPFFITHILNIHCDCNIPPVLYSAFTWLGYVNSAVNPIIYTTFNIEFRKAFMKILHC
In short: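 200 µg protein incubated 1 h at 25 °C with 0.5 nM [3H]raclopride. Nonspecific binding defined with 50 µM apomorphine. GF/B filtration, scintillation counting. Mean ± SEM of 3-5 experiments.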

[1] = Cytotoxicity against human neutrophil assessed as cell viability at 3 uM after 24 hrs by MTT assay; type: cell-based
In short: (§1)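 Human peripheral blood neutrophils isolated from healthy-donor buffy coats by Ficoll-Hypaque, plated at 2 x 10^5 cells/mL in RPMI. Concentrations chosen from D2 Ki. Incubated 24 h at 37 °C, 5% CO2. MTT (1 mg/mL solution) added for 60 min, formazan dissolved in DMSO, absorbance read at 570/630 nm. Mean ± SEM, n=3.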

[2] = Cytotoxicity against human neutrophil assessed as cell survival at 0.1 uM after 24 hrs by annexin V-FITC/propidium iodide staining-based flow cytometric analysis
In short: (§2)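 Freshly isolated human blood neutrophils (Ficoll-Hypaque, healthy-donor buffy coats) at 2 x 10^6 cells/mL in supplemented RPMI. Cultured 24 h at 37 °C, 5% CO2, with or without compound. Annexin V-FITC/PI flow cytometry on 1 x 10^4 cells. Early apoptotic = annexin V+/PI−, late apoptotic/necrotic = V+/PI+, viable = V−/PI−. Mean ± SEM, n=3.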

[3] = Cytotoxicity against human neutrophil assessed as cell viability at 0.1 uM after 24 hrs by MTT assay; type: cell-based; in short: as §1
[4] = Induction of apoptosis in human neutrophil at 0.1 uM after 24 hrs by annexin V-FITC/propidium iodide staining-based flow cytometric analysis; type: cell-based; in short: as §2
[5] = Cytotoxicity against human neutrophil assessed as cell viability at 0.3 uM after 24 hrs by MTT assay; type: cell-based; in short: as §1
[6] = Cytotoxicity against human neutrophil assessed as cell viability at 100 uM after 24 hrs by MTT assay; type: cell-based; in short: as §1
[7] = Cytotoxicity against human neutrophil assessed as cell viability at 10 uM after 24 hrs by MTT assay; type: cell-based; in short: as §1

D(1A) dopamine receptor, sequence (P18901 whole entry): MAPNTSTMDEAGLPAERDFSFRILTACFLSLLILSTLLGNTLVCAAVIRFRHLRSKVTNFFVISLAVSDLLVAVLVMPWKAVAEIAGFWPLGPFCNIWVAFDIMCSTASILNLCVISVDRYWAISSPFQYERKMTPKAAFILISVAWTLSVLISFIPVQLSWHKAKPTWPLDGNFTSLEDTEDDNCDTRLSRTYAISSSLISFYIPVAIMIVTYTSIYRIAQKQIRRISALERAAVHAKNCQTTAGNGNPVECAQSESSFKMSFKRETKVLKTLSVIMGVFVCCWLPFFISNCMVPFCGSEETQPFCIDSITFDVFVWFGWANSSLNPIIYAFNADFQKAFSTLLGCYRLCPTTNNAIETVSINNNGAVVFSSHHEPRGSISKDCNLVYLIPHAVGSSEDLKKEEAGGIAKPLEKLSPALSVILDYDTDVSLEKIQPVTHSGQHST

SMILES	Ki (D(1A) dopamine receptor; read-out: Ki)	Ki (D(1A) dopamine receptor; read-out: pKi (converted))	Ratio Ki (Rattus norvegicus)	Ki (D(2) dopamine receptor; read-out: Ki)	Ki (D(2) dopamine receptor; read-out: pKi (converted))	Activity [1]	Activity [2]	Activity [3]	Activity [4]	Activity [5]	Activity [6]	Activity [7]
COc1cc2c(cc1OC)C1Cc3cccc(OC)c3CN1CC2 (configuration not stated)	3930 nM	3630 nM	10	393 nM	363 nM	Non-toxic						
Oc1cc2c(cc1O)C1Cc3cccc(O)c3CN1CC2 (configuration not stated)	3780 nM	3470 nM		93 nM	85.1 nM		Non-toxic	Non-toxic	Non-toxic			
Oc1cccc2c1CN1CCc3cc4c(cc3C1C2)OCO4 (configuration not stated)	344 nM	339 nM	10	35 nM	28.2 nM		Non-toxic	Non-toxic	Non-toxic			
COc1ccc2c(c1)CC1c3cc4c(cc3CCN1C2)OCO4 (configuration not stated)	2370 nM	1700 nM	1.8	1330 nM	1150 nM	Non-toxic						
COc1ccc2c(c1)CC1c3cc(O)c(O)cc3CCN1C2 (configuration not stated)	1110 nM	955 nM	14.2	78 nM	74.1 nM		Non-toxic	Non-toxic	Non-toxic			
Oc1ccc2c(c1)CC1c3cc(O)c(Cl)cc3CCN1C2 (configuration not stated)	107 nM		0.6	188 nM						Non-toxic		
COc1ccc2c(c1)CC1c3cc(OCc4ccccc4)c(OCc4ccccc4)cc3CCN1C2 (configuration not stated)	40600 nM		1	40900 nM	41700 nM						Non-toxic	
COc1ccc2c(c1)CC1c3cc(OC)c(Cl)cc3CCN1C2 (configuration not stated)	1810 nM	1740 nM	0.9	2050 nM		Non-toxic						
COc1ccc2c(c1)CC1c3cc(OC)c(OC)cc3CCN1C2 (configuration not stated)	4310 nM	4170 nM	0.5	8540 nM	5130 nM							Non-toxic
Oc1ccc2c(c1)CC1c3cc4c(cc3CCN1C2)OCO4 (configuration not stated)	33000 nM	32400 nM	4.4	7510 nM	6920 nM							Non-toxic
Oc1ccc2c(c1)CC1c3cc(O)c(O)cc3CCN1C2 (configuration not stated)	2960 nM	2630 nM	7.5	396 nM	389 nM	Non-toxic						
